Results reported in the EternaBench riboswitch data.

Test system: MS2 coat protein
Assay: apparent Kd, MS2 coat protein; higher = weaker binding; RNA-MaP array; FMN 200 µM where present
In short: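 The apparent Kd is the median of filtered binding-curve fits, one per cluster, to green signal normalised to red-channel RNA signal and control-cluster median Fmax. The clusters were on Illumina sequencing chips, and stalled E. coli RNA polymerase had transcribed the designs on them. Titration used SNAP-549-labelled MS2 coat protein from 0.7 or 1.5 nM, doubling to 3 µM, without and then with constant ligand, in 100 mM Tris-HCl pH 7.5, 80 mM KCl, 4 mM MgCl2, BSA, DTT, yeast tRNA and Tween-20.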

[1] = designed as: OFF switch for flavin mononucleotide, no ligand
[2] = ligand present: flavin mononucleotide, designed as: OFF switch for flavin mononucleotide
[3] = designed as: ON switch for flavin mononucleotide, no ligand
[4] = ligand present: flavin mononucleotide, designed as: ON switch for flavin mononucleotide

Row | Sequence | apparent Kd [1] | apparent Kd [2] | apparent Kd [3] | apparent Kd [4]
1 | AUUAUGACCGAGUUAUACCUCUAAACAUGAGGAUCACCCAUGUAGGAUAUCAGCACGAUAAGUGCUGAGAAGGACAUCUCGGUC | 17.2 nM | 27 nM |  | 
2 | AUUAUUGACGAAGGAUAUGGAUACAUGAGGAUCACCCAUGUAUAAUUUGUGAUCAUAUAUAUGAUCCAGAAGGUCGUUGUUUAU | 41 nM | 63.8 nM |  | 
3 | AUUAUUUAGUAGAAGGACGACUAUUAAUAUUUCGUAGGAUAUACUAUUUACAUGAGGAUCACCCAUGUUUAAAUGGAACAAUGU | 11.2 nM | 14 nM |  | 
4 | AUUCAACAUGAGGAUCACCCAUGUGAGGAUAUCGUAUACUACUGUUGCAAUACUUAGACGAGAAGGCACACCGU | 18.9 nM | 25.1 nM |  | 
5 | AUUCCUAGUGUUAGGAUAUGCGACGGGUGACCGUUGCAGAAGGAACAUGAGGAUCACCCAUGUUUAAUAAAAUC | 15.6 nM | 80.7 nM |  | 
6 | AUUGUUAAGGUAGGAUAUAGUAAAAUGAUUUAAUUAGAAGGAUCUCACAUGAGGAUCACCCAUGUAAGAGGAUUACCCAUGUAU | 14.5 nM | 13.2 nM |  | 
7 | AUUUAAUUUAAUAAGAUCACAUGAGGAUCACCCAUGUAUAUAUAGGAUAUCAGCUCGAAUAGAGCUGAGAAGGAUAUAUACAUG | 47.4 nM | 41 nM |  | 
8 | AUUUAAUUUAAUAAGAUCACAUGAGGAUCACCCAUGUAUAUAUAGGAUAUCAGCUCGUGUAGAGCUGAGAAGGAUAUAUACUAU | 316 nM | 204 nM |  | 
9 | AUUUCGUUAGCAGGAUAUGGACAGGCCUGUCCGUAUUGAGUCAGUAACAUGAGGAUCACCCAUGUCCAGAAGGGCUCGAAGUAG | 8.06 nM | 13.9 nM |  | 
10 | AUUUGACACGUAGGAUAUCGCUUAAAUUUAACACGAGAAGGACGAACAUGAGGAUCACCCAUGUAUCAUGGUGUAGAUAAUUUG | 54.5 nM | 216 nM |  | 
11 | AUUUUAAUAUAGGAUAUCGAAAUUAUUAUUUAACGAGAAGGAUGAACAUGAGGAUCACCCAUGUGGUAUCAUGG | 223 nM | 204 nM |  | 
12 | AUUUUGUCAGGAUAUGACUAGUAGCACGAAAGUGCUACUACUUAGAAGGGACAUGAGGAUCACCCAUGUAUUCC | 15.2 nM | 16.1 nM |  | 
13 | AUUUUGUCAGGAUAUGAGUAGUAGGACGAAAGUGUUAUUAUUUAGAAGGGACAUGAGGAUCACCCAUGUUUCUC | 12.3 nM | 15.8 nM |  | 
14 | AUUUUGUGAGGAUAUUAGUUGUAGAAAAUUGUUAGUAUAGCUGAGAAGGCACAUGAGGAUCACCCAUGUACAUC | 18 nM | 57.9 nM |  | 
15 | CAAAAUUGUGCAGGAUAUGCAGUUUGAUGGGCCUGUGGGAGAACAUGAGGAUCACCCAUGUGCUUGCAGAAGGGCACAAGCGAA | 103 nM | 419 nM |  | 
16 | CAAACCAGAGGAUAUGCGCAUAGAUCAGACUUUGUUUCUGAACAUGAGGAUCACCCAUGUAGAAGGCUGUAAAC | 25.5 nM | 24.4 nM |  | 
17 | CAACGUACCAGAGGAUAUGAUUGUGGGUAAAGAGCGCUCAGGUGGCUACAUGAGGAUCACCCAUGUCAGAAGGCUGGAGUUCAA | 114 nM | 59.6 nM |  | 
18 | CAACUGCAUGUGAGGAUAUGCACCGGCCAAGCCGGGCAGAAGGCACAUGAGGAUCACCCAUGUCAUCCUAUUGC | 12.6 nM | 27.8 nM |  | 
19 | CAAGGCUUCACAGGAUAUAUUGAUGACAUGAGGAUCACCCAUGUACCGGCAGUAGAAGGGUGAACGCUCGUGGCCACGUGCGUG |  |  | 130 nM | 35.6 nM
20 | CAAUUCCGAGGAUAUACAUGAGGAUCACCCAUGUCGGGCCUCAGCGUUUAGCGCGUAAGUAGAAGGUGGGUUUC | 30.4 nM | 41.1 nM |  | 
21 | CACAAUCUAUCUGAGGAUAUCAUGAAAAAAACAUGAGGAUCACCCAUGUGCAGGAAAACUGCAUAUGAGAAGGCAGAUAGAUUGU |  |  | 770 nM | 28.4 nM

Row | Sequence | apparent Kd [1] | apparent Kd [2] | apparent Kd [3] | apparent Kd [4]
22 | CACACCGUAGGAGGAUAUCCCUGGACAUGAGGAUCACCCAUGUUUAGCCCGUCCUCAUGUUAGUCGGAGAAGGCCUAGUGGUCG | 36.7 nM | 37.6 nM |  | 
23 | CACCGUUACAGAGGAUAUCUUACAUGAGGAUCACCCAUGUAAUAAAUGAGAAUUUCGGAUGUAUGAGAGAAGGCUGGAAUCGGC | 23.2 nM | 22 nM |  | 
24 | CACGAUGAUGUAGGAUAUAUGCUGGAAUACAGCAUAGAAGGACAUGAGGAUCACCCAUGUAAAGUGCCUCCAAAUAACAUCGUG | 18.5 nM | 44.5 nM |  | 
25 | CACGGAUAGUAGAAGGGUGACAUGAGGAUCACCCAUGUACUUAUUUAUUUAUUACUAUUUCAUACACAGGAUAUACUAUCCGUG |  |  | 652 nM | 176 nM
26 | CACGGCGUAUCAGGAUAUGUGGGUGUCUGGACAUGAGGAUCACCCAUGUAAUCAGUAUUAGCCGUGCAGAAGGGAUCCGCUGUA |  |  | 35.2 nM | 60.3 nM
27 | CACUCACAUGAGGAUCACCCAUGUCCUAGGAGGUCAGGAUAUAGCUCGGAUGCGUUGAGGCUAGAAGGGACAGGUU |  |  | 79.5 nM | 88.6 nM
28 | CACUCGUGUCUAGGAUAUGAGUGACAAGCGCGAGAUUUUCUCGCUGCUAGCUCAGAAGGAGACAUGAGGAUCACCCAUGUAAGG | 144 nM | 25.4 nM |  | 
29 | CACUGUCAUGCAGGAUAUGCAUUGGAUUACAAUGCAGAAGGGCGAUUACAUGAGGAUCACCCAUGUGUAGACAGUGAAGAAGAG |  |  | 165 nM | 12.7 nM
30 | CAGAAGUCAGGAUAUCCAUGGCGGCACUUGCGUGGUGGCGUGGAGAAGGGACAUGAGGAUCACCCAUGUAAAGC | 57.4 nM | 45.3 nM |  | 
31 | CAGAAGUCAGGAUAUCCUGCUCGUCACUUGCGUGAUGAGUAGGAGAAGGGACAUGAGGAUCACCCAUGUAAAGG | 144 nM | 411 nM |  | 
32 | CAGAAGUCAGGAUAUGCAUGGCGGGACUUGCGUCGUGGCGUGCAGAAGGGACAUGAGGAUCACCCAUGUGGAGA | 138 nM | 224 nM |  | 
33 | CAGACACAUGAGGAUCACCCAUGUGAGGAUAUGCGUACGUUGUCCGUAGGCGACGUGCGCAGAAGGCACAAAGG | 73.4 nM | 104 nM |  | 
34 | CAGAUUUGCUAGAAGGGUGACAUGAGGAUCACCCAUGUGCGGGCAGUCCUAUCUUCAUGCCCGCCACAGGAUAUAGCAAUUCUC |  |  | 24.1 nM | 49 nM
35 | CAGCACGGAAACAAAGUCUUCGGACAUGAGGAUCACCCAUGUAAGGAUAUGCCUACUAAAAGUAGGCAGAAGGUACGCGUGCUG | 18.9 nM | 50.9 nM |  | 
36 | CAGCACUAUCGAGAGGAUAUGCGGUGAUGGACAUGAGGAUCACCCAUGUUAGCGGUAGCAUCACGGCAGAAGGCUCUGCUGCUGC |  |  | 28.8 nM | 19.9 nM
37 | CAGCCCUGAGGAUAUCCCUACUUGUACAUGAGGAUCACCCAUGUUCUCCUCUGGGCUUUGGGAGAAGGCAGGUCUC | 15 nM | 17.7 nM |  | 
38 | CAGCCCUGAGGAUAUCCCUCCUUGUACAUGAGGAUCACCCAUGUUCUCCUCUGGGCCUUGGGAGAAGGCAGAUCUC | 56.9 nM | 49.5 nM |  | 
39 | CAGCGAAAGUAGAAGGCAGUACUGAUACAGUACUGAGGAUAUACAUGAGGAUCACCCAUGUACAAAAGCUGGAAAUAAAUAAAA | 6.56 nM | 6.81 nM |  | 
40 | CAGCGACAUGGAGGAUAUAGGGCCCAAGGGCACCUAGAAGGCCAAAAGCAGACAGGUCACAUGAGGAUCACCCAUGUACGCCAG |  |  | 241 nM | 16.3 nM
41 | CAGCGAUAGCUGAACAAUCUAUCUGAGGAUAUUCAUAUAAAACAUGAGGAUCACCCAUGUAAUUGGGAGAAGGCAGAUAGAUUG |  |  | 22.4 nM | 6.11 nM
42 | CAGCGAUAGCUGAAUGGUACAUGGGAGGAUAUGGGAAGAUACAUGAGGAUCACCCAUGUUAAAUACUAGAAGGCCCAUGUACCU |  |  | 14.9 nM | 5.45 nM
